Results on 5 compounds are retold here after ChEMBL document CHEMBL1275382, “Synthesis and SAR studies of chiral non-racemic dexoxadrol analogues as uncompetitive NMDA receptor antagonists” (Bioorg Med Chem, 2010).

Assay [1] concerns the target Sigma non-opioid intracellular receptor 1 (Homo sapiens, UniProt Q99720). The experiment in a line: Binding affinity to sigma1 receptor. A digest of the protocol:
(§1)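 Radioligand competition binding with at least six test-compound concentrations, each run in triplicate. Incubations were stopped by rapid filtration through filters presoaked 2 h in 0.5% aqueous polyethylenimine, and bound radioactivity was counted by solid scintillation. IC50 came from non-linear regression and Ki from the Cheng–Prusoff equation. Values are mean ± SEM of three independent experiments.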

A short description of assay [2]: Binding affinity to sigma2 receptor. Summed up: as §1
A short description of assay [3]: Binding affinity to NMDA receptor ifenprodil binding site. A digest of the protocol:
as §1

Broadly, the Ki is a measure of affinity in units of concentration, obtained from inhibition or displacement. Low values mean a stronger hold on the target, high ones a looser hold on the target.

Chain of Sigma non-opioid intracellular receptor 1 (Q99720 whole entry): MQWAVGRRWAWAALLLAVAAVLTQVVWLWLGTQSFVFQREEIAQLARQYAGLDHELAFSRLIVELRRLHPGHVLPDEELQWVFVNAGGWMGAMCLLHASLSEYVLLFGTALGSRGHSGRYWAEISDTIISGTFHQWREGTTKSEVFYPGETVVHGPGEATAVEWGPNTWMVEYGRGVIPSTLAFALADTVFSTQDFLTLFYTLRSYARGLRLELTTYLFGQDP

As to `FC1(F)CCNC(C2COC(c3ccccc3)(c3ccccc3)O2)C1` (racemic), the Ki in assay [1] is greater than 800 nM; in assay [2], greater than 1000 nM; in assay [3], greater than 1000 nM.

Regarding `FC1CCNC(C2COC(c3ccccc3)(c3ccccc3)O2)C1` (racemic), the Ki is greater than 800 nM in assay [1], greater than 1000 nM in assay [2] and greater than 1000 nM in assay [3].

On to `OC1CCNC(C2COC(c3ccccc3)(c3ccccc3)O2)C1` (racemic), for which the Ki in assay [1] is greater than 800 nM; in assay [2], greater than 1000 nM; in assay [3], greater than 1000 nM.

With `O=C1CCNC(C2COC(c3ccccc3)(c3ccccc3)O2)C1` (racemic), the Ki in assay [1] was greater than 800 nM; in assay [2], greater than 1000 nM; in assay [3], greater than 1000 nM.

In the case of `c1ccc(C2(c3ccccc3)OCC(C3CCCCN3)O2)cc1` (racemic) [DIOXADROL], the Ki is greater than 800 nM in assay [1], greater than 1000 nM in assay [2] and greater than 1000 nM in assay [3].
